Measurements taken from paper PMC11437748 (Computational and Structural Biotechnology Journal, 2024).
Bridges are numbered along the chain shown (N, C = ends). Where no end group is shown, it is not given here.

Legend:
[1] = Secondary structure analysis by CD spectrometry; assay type: physicochemical; details: for α helix (%) NH4AC: 50 µM peptide in 10 mM NH4AC; for α helix (%) NH4AC / α helix (%) TFE: CD 190 to 260 nm, K2D3 estimate; for α helix (%) TFE: 50 µM peptide in 50 % TFE (v/v, in 10 mM NH4AC)
Outline: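 CD spectra of test compound (final 50 µM) in 10 mM ammonium acetate, in 50 % TFE (v/v, in 10 mM ammonium acetate), or with LPS O26:B6 (100 µM) in 10 mM ammonium acetate. Scanned 190–260 nm at 100 nm/min, 1 nm bandwidth, 0.5 nm data pitch. Helix content estimated with K2D3.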

[2] = tested on: tested Gram-positive bacteria; assay: Geometric mean of MICs and TI, Gram-positive bacteria; assay type: cell-based; details: geometric mean of the MICs against tested Gram-positive bacteria
Outline: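 Broth dilution against S. aureus NCTC 10788, MRSA NCTC 12493 and E. faecalis NCTC 12697. Overnight cultures subcultured to OD550 0.23 (about 1×10^8 cfu/ml), then diluted to 5×10^5 cfu/ml. Test compound at 1–128 μM, 37 °C, 18 h, growth read at 550 nm. MIC = lowest concentration with no growth. Three independent runs in triplicate. Geometric mean taken across the MICs.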

[3] = tested on: three tested E. coli strains; assay: NPN assay, outer membrane permeabilisation; assay type: cell-based, Escherichia coli; details: 1 × MIC, 2 × MIC, 4 × MIC; 37 °C, 2 h
Outline: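 Log-phase E. coli pelleted at 3000g for 10 min and washed three times in 5 mM HEPES pH 7.2 with 5 mM glucose. Resuspended at 1×10^7 CFU/ml with NPN and test compound at 1×, 2× or 4× MIC. Incubated at 37 °C for 2 h, then fluorescence read at […]. Melittin set 100 % and buffer 0 % permeability. Three independent runs.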

E. coli 13846 = assay: Salt sensitivity assay; assay type: cell-based, Escherichia coli; details: three independent repeats
Outline: (§1)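 MIC/MBC measured in MHB supplemented with salts, including 150 mM NaCl, 2 mM CaCl₂ or 1 mM MgCl₂. Gram-negative cultures subcultured to OD550 0.4, then diluted to 5×10^5 cfu/ml. Test compound 1–128 μM, 37 °C, 18 h, growth at 550 nm. MBC: wells spotted on agar for 18 h at 37 °C; lowest concentration with no colonies. Three independent repeats.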

[4] = tested on: E. coli 8739, E. coli 13846, and E. coli 2340; assay: Time-killing kinetic assay; assay type: cell-based, Escherichia coli
Outline: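 E. coli at 10^6 CFU/ml mixed with test compound at 1×, 2× or 4× MIC. 10 µl aliquots taken into PBS at 0, 5, 10, 20, 30, 60, 90, 120 and 180 min and plated on agar. Colonies counted after 24 h incubation. Three independent sessions, three replicates each.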

E. coli 2340 [5] = assay: In vivo antibacterial study, G. mellonella larvae model; design: species or system Galleria mellonella; details: five days; 10, 20, 40 mg/kg; ten larvae per group
Outline: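 Galleria mellonella larvae injected in the last right proleg with E. coli suspension (1×10^7 CFU/ml). Test compound given 1 h later at 10, 20 or 40 mg/kg. Larvae kept at 37 °C for five days, survival scored daily, ten larvae per group. Rifampin 20 mg/kg was the positive control and sterile PBS the negative control. Three independent experiments.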

E. coli 2340 [6] = assay: Salt sensitivity assay; assay type: cell-based, Escherichia coli; details: three independent repeats
Outline: as §1

E. coli 8739 = assay: Salt sensitivity assay; assay type: cell-based, Escherichia coli; details: three independent repeats
Outline: as §1

[7] = tested on: E. coli plasmid DNA (pBR322); assay: DNA binding assay; design: species or system Escherichia coli; details: 100 ng plasmid DNA, 37 °C, 1 h, agarose gel electrophoresis
Outline: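 Gel retardation: test compound (final 1–32 μM) incubated with 100 ng E. coli plasmid DNA at 37 °C for 1 h. Buffer: 1 mM EDTA, 10 mM Tris-HCl pH 8.0, 5 % glucose, 50 μg/ml BSA, 20 mM KCl. Resolved by agarose gel electrophoresis in 1 × TAE. A known DNA-binding peptide at equal concentrations served as control.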

tested E. coli strains = assay: ONPG assay, inner membrane permeabilisation; assay type: cell-based, Escherichia coli; details: E. coli 8739
Outline: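 E. coli grown in LB with 2 % lactose to log phase, then pelleted. Incubated with test compound while absorbance at 460 nm was monitored continuously at 37 °C. Untreated cells, melittin and solvent-only groups included. Three independent runs, three replicates each.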

## FFPKVAGVAAKV_KK_FCTISKKC (disulfide) [des-Leu^13, Ala^16-[Lys^4]brevinin−1pl]
[1]
  α helix (%) NH4AC: 34.65%
  α helix (%) TFE: 95.28%
[2]
  GM G+: 256 µM

## FFPKVAGVAAKVLKKFCTISKKC (disulfide 17-23 (inferred)) [des-Ala^16-[Lys^4]brevinin−1pl]
[3]
  outer membrane permeabilisation of the tested E. coli strains: did not induce significant changes
E. coli 13846; 4 µM FeCl3 in MHB medium
  MBC: 8 /8
  MIC: 8 /8
E. coli 13846; 6 µM NH4Cl in MHB medium
  MBC: 8 /8
  MIC: 8 /8
E. coli 13846; 8 µM ZnCl2 in MHB medium
  MBC: 8 /8
  MIC: 8 /8
E. coli 13846; 1 mM MgCl2 in MHB medium
  MBC: 16 /16
  MIC: 16 /16
E. coli 13846; 2 mM CaCl2 in MHB medium
  MBC: 64 /64
  MIC: 64 /64
E. coli 13846; 4.5 mM KCl in MHB medium
  MBC: 8 /8
  MIC: 8 /8
E. coli 13846; 150 mM NaCl in MHB medium
  MBC: 8
  MIC: 4
E. coli 13846; Control, MHB medium
  MBC: 4 /4
  MIC: 4 /4
[1]
  α helix (%) NH4AC: 31.95%
  α helix (%) TFE: 95.28%
[1]; LPS (O26:B6, 100 µM) in 10 mM NH4AC, CD, K2D3 prediction
  α helix content in the presence of LPS: 95.44%
[4]; 4 × MIC
  bacteria eradication at 4 × MIC: almost immediate bacteria eradication upon contact
[4]; 10^6 CFU/ml, peptide 1 × MIC to 4 × MIC, sampled 0 to 180 min, colony count
  time to eradicate all cells: ≤ 10 min
[4]; at their MICs, three types of E. coli
  time to completely clear the bacteria: ≤ 1 h
E. coli 2340 [5]
  survival rate of infected larvae: 90%
E. coli 2340 [6]; 4 µM FeCl3 in MHB medium
  MBC: 4 /4
  MIC: 4 /4
E. coli 2340 [6]; 6 µM NH4Cl in MHB medium
  MBC: 4 /4
  MIC: 4 /4
E. coli 2340 [6]; 8 µM ZnCl2 in MHB medium
  MBC: 4 /4
  MIC: 4 /4
E. coli 2340 [6]; 1 mM MgCl2 in MHB medium
  MBC: 8 /8
  MIC: 8 /8
E. coli 2340 [6]; 2 mM CaCl2 in MHB medium
  MBC: 16 /16
  MIC: 16 /16
E. coli 2340 [6]; 4.5 mM KCl in MHB medium
  MBC: 2 /2
  MIC: 2 /2
E. coli 2340 [6]; 150 mM NaCl in MHB medium
  MBC: 4 /4
  MIC: 4 /4
E. coli 2340 [6]; Control, MHB medium
  MBC: 4 /4
  MIC: 4 /4
E. coli 8739; 4 µM FeCl3 in MHB medium
  MBC: 2 /2
  MIC: 2 /2
E. coli 8739; 6 µM NH4Cl in MHB medium
  MBC: 2 /2
  MIC: 2 /2
E. coli 8739; 8 µM ZnCl2 in MHB medium
  MBC: 2 /2
  MIC: 2 /2
E. coli 8739; 1 mM MgCl2 in MHB medium
  MBC: 32 /32
  MIC: 32 /32
E. coli 8739; 2 mM CaCl2 in MHB medium
  MBC: 8 /8
  MIC: 8 /8
E. coli 8739; 4.5 mM KCl in MHB medium
  MBC: 2 /2
  MIC: 2 /2
E. coli 8739; 150 mM NaCl in MHB medium
  MBC: 4 /4
  MIC: 4 /4
E. coli 8739; Control, MHB medium
  MBC: 2 /2
  MIC: 2 /2
[7]
  concentration of complete retardation of plasmid DNA: 16 µM
Tested E. coli strains
  changes in OD values in the ONPG assay (release of cytoplasmic beta-galactosidase): did not induce obvious changes in OD values
[2]
  GM G+: 80.63 µM
